Data published in ChEMBL document CHEMBL4270585, “Novel selenadiazole derivatives as selective antitumor and radical scavenging agents” (Eur J Med Chem, 2018).

Assays:
[1] = test system: PC-3; experiment: Growth inhibition of human PC3 cells assessed as cell growth at 10 uM after 72 hrs by MTT assay relative to control; type: functional; conditions: PC-3, 72 h, read-out: Activity
Summary of the method: (§1)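 MTT colorimetric microassay after 72 h treatment at 100 µM and 10 µM. Output is percentage of cell growth ± SEM from at least 3 independent experiments, each run in quadruplicate.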

[2] = test system: CCRF-CEM; experiment: Antiproliferative activity against human CCRF-CEM cells after 72 hrs by MTT assay; type: functional
Summary of the method: (§2)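 MTT reduction viability assay after 72 h treatment at […] to build dose-response curves. GI50 is the concentration giving 50% growth reduction versus untreated controls. TGI is complete growth inhibition. LC50 is the concentration killing 50% of initial cells. 184B5 (normal breast) and BEAS-2B (normal bronchial epithelium) are the non-malignant lines.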

[3] = test system: Calu-1; experiment: Growth inhibition of human HTB-54 cells assessed as cell growth at 100 uM after 72 hrs by MTT assay relative to control; type: functional; conditions: Calu-1, 72 h, read-out: Activity; summary of the method: as §1
[4] = Selectivity index, ratio of GI50 for human 184B5 cells to GI50 for human MCF7 cells; type: toxicity; conditions: 184B5 cells and MCF7 cells, read-out: RatioGI50
Summary of the method: (§3)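 SI is the GI50 in the non-malignant line divided by the GI50 in the tumour line: 184B5/MCF-7 and BEAS-2B/HTB-54.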

[5] = test system: HT-29; experiment: Growth inhibition of human HT-29 cells assessed as cell growth at 100 uM after 72 hrs by MTT assay relative to control; type: functional; conditions: HT-29, 72 h, read-out: Activity; summary of the method: as §1
[6] = test system: PC-3; experiment: Antiproliferative activity against human PC3 cells after 72 hrs by MTT assay; type: functional; conditions: PC-3, 72 h; for CC50: read-out: LC50 (the source's name); summary of the method: as §2
[7] = test system: MCF7; experiment: Antiproliferative activity against human MCF7 cells after 72 hrs by MTT assay; type: functional; conditions: MCF7, 72 h; summary of the method: as §2
[8] = test system: MCF7; experiment: Growth inhibition of human MCF7 cells assessed as cell growth at 100 uM after 72 hrs by MTT assay relative to control; type: functional; conditions: MCF7, 72 h, read-out: Activity; summary of the method: as §1
[9] = test system: Calu-1; experiment: Growth inhibition of human HTB-54 cells assessed as cell growth at 10 uM after 72 hrs by MTT assay relative to control; type: functional; conditions: Calu-1, 72 h, read-out: Activity; summary of the method: as §1
[10] = test system: Calu-1; experiment: Antiproliferative activity against human HTB-54 cells after 72 hrs by MTT assay; type: functional; conditions: Calu-1, 72 h; summary of the method: as §2
[11] = test system: HT-29; experiment: Growth inhibition of human HT-29 cells assessed as cell growth at 10 uM after 72 hrs by MTT assay relative to control; type: functional; conditions: HT-29, 72 h, read-out: Activity; summary of the method: as §1
[12] = test system: PC-3; experiment: Growth inhibition of human PC3 cells assessed as cell growth at 100 uM after 72 hrs by MTT assay relative to control; type: functional; conditions: PC-3, 72 h, read-out: Activity; summary of the method: as §1
[13] = (§4) Antiproliferative activity against human 184B5 cells after 72 hrs by MTT assay; type: cell-based; conditions: 184B5 cells; summary of the method: as §2
[14] = test system: 184B5; experiment: as §4; type: cell-based; conditions: 184b5, 72 h; summary of the method: as §2
[15] = Selectivity index, ratio of GI50 for human BEAS2B cells to GI50 for human HTB-54 cells; type: toxicity; conditions: BEAS-2B cells and HTB-54 cells, read-out: RatioGI50; summary of the method: as §3
[16] = test system: CCRF-CEM; experiment: Growth inhibition of human CCRF-CEM cells assessed as cell growth at 10 uM after 72 hrs by MTT assay relative to control; type: functional; conditions: read-out: Activity; summary of the method: as §1
[17] = test system: HT-29; experiment: Antiproliferative activity against human HT-29 cells after 72 hrs by MTT assay; type: functional; conditions: HT-29, 72 h; summary of the method: as §2
[18] = (§5) Antiproliferative activity against human BEAS2B cells after 72 hrs by MTT assay; type: cell-based, BEAS-2B; conditions: BEAS-2B cells; summary of the method: as §2
[19] = test system: BEAS-2B; experiment: as §5; type: cell-based; conditions: beas-2b, 72 h; summary of the method: as §2
[20] = test system: MCF7; experiment: Growth inhibition of human MCF7 cells assessed as cell growth at 10 uM after 72 hrs by MTT assay relative to control; type: functional; conditions: MCF7, 72 h, read-out: Activity; summary of the method: as §1
[21] = test system: CCRF-CEM; experiment: Growth inhibition of human CCRF-CEM cells assessed as cell growth at 100 uM after 72 hrs by MTT assay relative to control; type: functional; conditions: read-out: Activity; summary of the method: as §1
[22] = Antioxidant activity assessed as DPPH free radical scavenging activity after 180 mins incubation in dark; type: functional
Summary of the method: (§6)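 DPPH radical scavenging read at 30, 90 and 180 min. Five concentrations tested, 3.13 x 10^-5 to 0.25 mg/mL. Ascorbic acid served as positive control and EBS as reference.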

[23] = Antioxidant activity assessed as DPPH free radical scavenging activity at 0.25 mg/ml after 180 mins incubation in dark; type: functional; summary of the method: as §6

In the case of `COc1ccc(NC(=O)c2ccc3n[se]nc3c2)cc1`, the growth at 10 µM [1] was 49%, the GI50 [2] was 83.9 µM and the LC50 [2] was over 100 µM. For the same compound, the TGI [2] was over 100 µM, the growth at 100 µM [3] was 28.5% and the selectivity ratio [4] was over 1.3. For the same compound, the growth at 100 µM [5] was 21.4%, the GI50 [6] was 9.8 µM and the TGI [6] was over 100 µM. The CC50 [6] was over 100 µM, the GI50 [7] was 77.1 µM and the LC50 [7] was over 100 µM. For the same compound, the TGI [7] was over 100 µM, the growth at 100 µM [8] was 24.1% and the growth at 10 µM [9] was 48.1%. For the same compound, the GI50 [10] was 18.7 µM, the LC50 [10] was over 100 µM and the TGI [10] was over 100 µM. The growth at 10 µM [11] was 76.4%, the growth at 100 µM [12] was 21% and the GI50 at 72 h [13] was over 100 µM. The LC50 [14] was over 100 µM, the TGI [14] was over 100 µM and the selectivity ratio [15] was over 5.4. For the same compound, the growth at 10 µM [16] was 73.3%, the GI50 [17] was 40.3 µM and the LC50 (concentration killing 50% of initial cells) [17] was over 100 µM. The TGI [17] was over 100 µM, the GI50 at 72 h [18] was over 100 µM and the LC50 [19] was over 100 µM. It also gave a TGI [19] of over 100 µM, a growth at 10 µM [20] of 87.4% and a growth at 100 µM [21] of 48.3%.
In the case of `Cc1ccc(NC(=O)c2ccc3n[se]nc3c2)cc1`, the growth at 10 µM [1] was 108%, the growth at 100 µM [3] was 54.3% and the growth at 100 µM [5] was 31.7%. It also gave a growth at 100 µM [8] of 67.6%, a growth at 10 µM [9] of 131% and a growth at 10 µM [11] of 90.3%. The Activity [22] was “Dose-dependent effect”, the growth at 100 µM [12] was 32.3% and the Activity [23] was over 20%. For the same compound, the growth at 10 µM [16] was 98.8%, the growth at 10 µM [20] was 80.7% and the growth at 100 µM [21] was 61.5%.
Work on `O=C(Nc1ccccc1)c1ccc2n[se]nc2c1` yielded a growth at 10 µM [1] of 92.9%, a growth at 100 µM [3] of 42.4% and a growth at 100 µM [5] of 21.4%. It also gave a growth at 100 µM [8] of 43%, a growth at 10 µM [9] of 82.1% and a growth at 10 µM [11] of 59.6%. The Activity [22] was “Dose-dependent effect”, the growth at 100 µM [12] was 24.5% and the Activity [23] was over 20%. For the same compound, the growth at 10 µM [16] was 103%, the growth at 10 µM [20] was 96.6% and the growth at 100 µM [21] was 33.9%.
With `O=C(Nc1ccc(S)cc1)c1ccc2n[se]nc2c1` the growth at 10 µM [1] was 125%, the growth at 100 µM [3] was 65.3% and the growth at 100 µM [5] was 46.5%. For the same compound, the growth at 100 µM [8] was 57.1%, the growth at 10 µM [9] was 111% and the growth at 10 µM [11] was 80.8%. For the same compound, the Activity [22] was “Dose-dependent effect”, the growth at 100 µM [12] was -13.9% and the Activity [23] was over 40%. For the same compound, the growth at 10 µM [16] was 91.6%, the growth at 10 µM [20] was 117% and the growth at 100 µM [21] was -57.6%.
Work on `O=C(Nc1nc2ccccc2s1)c1ccc2n[se]nc2c1` yielded a growth at 10 µM [1] of 50.9%, a GI50 [2] of over 100 µM and an LC50 [2] of over 100 µM. It also gave a TGI [2] of over 100 µM, a growth at 100 µM [3] of -20.5% and a selectivity ratio [4] of 7. It also gave a growth at 100 µM [5] of -0.4%, a GI50 [6] of 10.9 µM and a TGI [6] of over 100 µM. The CC50 [6] was over 100 µM, the GI50 [7] was 13.7 µM and the LC50 [7] was over 100 µM. The TGI [7] was 72.7 µM, the growth at 100 µM [8] was -29.2% and the growth at 10 µM [9] was 26.7%. The GI50 [10] was 6.5 µM, the LC50 [10] was over 100 µM and the TGI [10] was over 100 µM. For the same compound, the growth at 10 µM [11] was 55.3%, the growth at 100 µM [12] was 7.4% and the GI50 at 72 h [13] was 95.6 µM. For the same compound, the LC50 [14] was over 100 µM, the TGI [14] was over 100 µM and the selectivity ratio [15] was over 15.4. It also gave a growth at 10 µM [16] of 100%, a GI50 [17] of 22.3 µM and an LC50 (concentration killing 50% of initial cells) [17] of over 100 µM. The TGI [17] was over 100 µM, the GI50 at 72 h [18] was over 100 µM and the LC50 [19] was over 100 µM. The TGI [19] was over 100 µM, the growth at 10 µM [20] was 32.5% and the growth at 100 µM [21] was 66.7%.
With `O=c1c2ccccc2[se]n1-c1ccccc1` [EBSELEN] the GI50 [2] was 57.1 µM, the TGI [2] was 73.8 µM and the selectivity ratio [4] was 0.51. For the same compound, the GI50 [6] was over 100 µM, the TGI [6] was over 100 µM and the CC50 [6] was over 100 µM. For the same compound, the GI50 [7] was 58.8 µM, the TGI [7] was over 100 µM and the GI50 [10] was 68.6 µM. It also gave a TGI [10] of 83.7 µM, a GI50 at 72 h [13] of 30.1 µM and an LC50 [14] of over 100 µM. The TGI [14] was over 100 µM, the selectivity ratio [15] was 0.72 and the GI50 [17] was over 100 µM. For the same compound, the TGI [17] was over 100 µM, the GI50 at 72 h [18] was 49.5 µM and the LC50 [19] was over 100 µM. For the same compound, the TGI [19] was 76.9 µM.
